Data on 17 compounds can be found in ChEMBL document CHEMBL4406919, “Structure-Based Design of Selective, Covalent G Protein-Coupled Receptor Kinase 5 Inhibitors” (ACS Med Chem Lett, 2019).

Assay [1] concerns the target T1, Rhodopsin kinase GRK1 (Bos taurus, UniProt P28327).
T1 sequence (P28327 whole entry): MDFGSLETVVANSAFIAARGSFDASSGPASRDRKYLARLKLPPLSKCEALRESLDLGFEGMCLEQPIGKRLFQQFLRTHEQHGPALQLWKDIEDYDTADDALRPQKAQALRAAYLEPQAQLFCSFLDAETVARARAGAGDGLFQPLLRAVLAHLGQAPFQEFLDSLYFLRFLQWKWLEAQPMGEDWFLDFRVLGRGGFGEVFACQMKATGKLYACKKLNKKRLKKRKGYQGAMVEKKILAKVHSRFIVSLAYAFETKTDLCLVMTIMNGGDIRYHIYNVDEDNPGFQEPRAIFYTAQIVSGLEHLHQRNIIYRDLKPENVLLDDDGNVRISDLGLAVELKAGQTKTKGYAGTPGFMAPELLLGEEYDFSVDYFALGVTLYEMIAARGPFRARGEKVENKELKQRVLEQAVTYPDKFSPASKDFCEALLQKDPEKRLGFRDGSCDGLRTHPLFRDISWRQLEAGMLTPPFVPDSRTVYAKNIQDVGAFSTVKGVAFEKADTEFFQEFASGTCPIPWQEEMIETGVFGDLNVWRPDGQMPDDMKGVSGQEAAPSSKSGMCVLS
The assay is described as follows: Inhibition of bovine GRK1 using tubulin as substrate measured after 4 hrs by [gamma-32P]-ATP assay. Put shortly: (§1)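 Radiometric kinase assay using tubulin as phosphoacceptor and [γ-32P]ATP. Inhibitor was preincubated with the kinase for the stated time (here 4 h) before the reaction. IC50 came from dose–response curves. Most runs were three independent experiments in duplicate; some GRK5/GRK6 4 h runs were done twice in duplicate.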

Assay [2] concerns the target T2, Beta-adrenergic receptor kinase 1 (Bos taurus, UniProt P21146).
T2 sequence (P21146 whole entry): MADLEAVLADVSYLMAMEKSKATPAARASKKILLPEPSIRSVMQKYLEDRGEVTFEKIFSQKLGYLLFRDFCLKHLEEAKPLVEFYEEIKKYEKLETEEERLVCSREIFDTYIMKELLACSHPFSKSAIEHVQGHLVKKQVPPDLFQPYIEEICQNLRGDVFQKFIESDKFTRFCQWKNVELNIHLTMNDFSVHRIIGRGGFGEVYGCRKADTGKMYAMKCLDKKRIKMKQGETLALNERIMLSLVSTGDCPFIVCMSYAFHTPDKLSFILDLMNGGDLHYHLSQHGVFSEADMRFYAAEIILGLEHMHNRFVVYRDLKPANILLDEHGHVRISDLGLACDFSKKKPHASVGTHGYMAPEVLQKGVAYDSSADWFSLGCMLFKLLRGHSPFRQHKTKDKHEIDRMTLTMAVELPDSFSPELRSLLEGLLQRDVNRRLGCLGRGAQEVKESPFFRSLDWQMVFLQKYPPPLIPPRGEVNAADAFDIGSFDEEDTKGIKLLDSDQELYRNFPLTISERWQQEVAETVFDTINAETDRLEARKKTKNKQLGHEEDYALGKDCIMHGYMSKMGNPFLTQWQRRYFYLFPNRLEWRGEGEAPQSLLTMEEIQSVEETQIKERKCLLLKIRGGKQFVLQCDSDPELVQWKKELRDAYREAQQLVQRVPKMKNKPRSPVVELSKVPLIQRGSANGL
The assay is described as follows: Inhibition of bovine GRK2 using tubulin as substrate measured after 4 hrs by [gamma-32P]-ATP assay. Put shortly:
as §1

The target of assay [3] is T1, Rhodopsin kinase GRK1. Briefly: Displacement of BODIPY TR-ADP from bovine GRK1 (1 to 535 residues) preincubated for 10 mins followed by compound addition and measured after 10 to 15 mins by fluorescence polarization displacement assay. (In fluorescence polarisation assays a small probe gives low polarisation when free and higher when bound to something large.)
The target in assay [4] is T3, G protein-coupled receptor kinase 5 (Homo sapiens, UniProt P34947). The assay is described as follows: Displacement of BODIPY TR-ADP from GRK5 (unknown origin) preincubated for 10 mins followed by compound addition and measured after 10 to 15 mins by fluorescence polarization displacement assay.
T3 sequence (P34947 whole entry): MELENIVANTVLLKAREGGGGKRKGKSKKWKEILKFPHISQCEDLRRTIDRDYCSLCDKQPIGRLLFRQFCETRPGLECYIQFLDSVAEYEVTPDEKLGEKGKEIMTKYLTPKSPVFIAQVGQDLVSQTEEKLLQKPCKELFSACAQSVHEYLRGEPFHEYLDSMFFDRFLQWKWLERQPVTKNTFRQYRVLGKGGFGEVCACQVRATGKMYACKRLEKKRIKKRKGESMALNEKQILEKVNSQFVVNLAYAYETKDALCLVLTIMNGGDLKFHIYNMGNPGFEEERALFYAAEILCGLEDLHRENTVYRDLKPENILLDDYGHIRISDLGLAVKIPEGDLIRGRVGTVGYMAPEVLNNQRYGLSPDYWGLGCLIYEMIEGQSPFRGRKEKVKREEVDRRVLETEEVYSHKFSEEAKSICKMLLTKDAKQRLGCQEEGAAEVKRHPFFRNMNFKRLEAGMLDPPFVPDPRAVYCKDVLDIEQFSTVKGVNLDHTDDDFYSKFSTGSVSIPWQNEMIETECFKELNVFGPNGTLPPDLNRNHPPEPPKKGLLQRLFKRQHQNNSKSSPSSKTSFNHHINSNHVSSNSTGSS
Assay [5] can be described thus: Inhibition of bovine GRK6 using tubulin as substrate measured after 4 hrs by [gamma-32P]-ATP assay. The arrangement: species or system Bos taurus. Put shortly: as §1
For assay [6], the target named is T3, G protein-coupled receptor kinase 5. Briefly: Inhibition of human GRK5 using tubulin as substrate measured after 4 hrs by [gamma-32P]-ATP assay.
Assay [7] is described as follows: Selectivity index, ratio of IC50 for bovine GRK2 to IC50 for human GRK5. Put shortly:
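Selectivity is the GRK2 IC50 divided by the GRK5 IC50. Both values come from the tubulin/[γ-32P]ATP radiometric assay. The GRK5 value used is from the longest inhibitor preincubation tested.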

The target of assay [8] is G protein-coupled receptor kinase 5 (Bos taurus, UniProt P43249, C474S). Briefly: Inhibition of bovine GRK5 C474S mutant using tubulin as substrate measured after 4 hrs by [gamma-32P]-ATP assay.
Sequence of G protein-coupled receptor kinase 5 (Bos taurus, UniProt P43249, C474S) (P43249 whole entry C474S): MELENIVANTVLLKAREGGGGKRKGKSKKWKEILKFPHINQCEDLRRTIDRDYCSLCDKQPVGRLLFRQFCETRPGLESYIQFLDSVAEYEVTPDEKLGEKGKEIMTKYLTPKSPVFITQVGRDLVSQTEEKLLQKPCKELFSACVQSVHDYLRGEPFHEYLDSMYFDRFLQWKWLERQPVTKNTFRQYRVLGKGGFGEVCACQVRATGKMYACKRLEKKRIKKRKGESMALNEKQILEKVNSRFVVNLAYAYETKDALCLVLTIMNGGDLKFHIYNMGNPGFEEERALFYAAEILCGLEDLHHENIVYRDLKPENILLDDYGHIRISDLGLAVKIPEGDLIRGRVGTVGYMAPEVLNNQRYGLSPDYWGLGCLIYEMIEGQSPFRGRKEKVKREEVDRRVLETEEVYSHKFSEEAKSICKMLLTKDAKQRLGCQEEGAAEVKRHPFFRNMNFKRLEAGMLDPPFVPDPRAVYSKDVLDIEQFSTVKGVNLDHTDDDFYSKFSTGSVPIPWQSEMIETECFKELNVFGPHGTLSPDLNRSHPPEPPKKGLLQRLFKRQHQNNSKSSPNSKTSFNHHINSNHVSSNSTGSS

For `COc1cc(NC(=O)/C=C/CN(C)C)ccc1Nc1nc(Nc2ccccc2C(N)=O)c2cc[nH]c2n1`, the IC50 (commonly the concentration at which inhibition is half-maximal) on Rhodopsin kinase GRK1 [1] was found to be 0.76 µM; in assay [2] it was 0.68 µM.
`COc1cc2c(cc1Nc1nc(Nc3ccsc3C(N)=O)c3cc[nH]c3n1)N(C(=O)CN(C)C)CCC2(C)C` [GSK-2163632A]: the IC50 on Rhodopsin kinase GRK1 [3] is 0.13 µM; in assay [4], 3.2 µM.
Turning to `CNC(=O)c1ccccc1Nc1nc(Nc2ccc(CNC(=O)/C=C/CN(C)C)cc2OC)nc2[nH]ccc12`, the IC50 in assay [2] and in assay [5] was above 100 µM throughout.
Regarding `C=CS(=O)(=O)NCc1ccc(OC)c(Nc2nc(Nc3ccccc3C(=O)NC)c3cc[nH]c3n2)c1`, the results for the IC50 in assay [6], in assay [2] and in assay [5] were 7.1 µM, above 100 µM and 2.5 µM, respectively. In addition, in assay [7], the Ratio IC50 is above 14.
Consider `CCC(=O)NCc1ccc(OC)c(Nc2nc(Nc3ccccc3C(=O)NC)c3cc[nH]c3n2)c1`, for which the IC50 in assay [6] was above 100 µM; in assay [2], 2.9 µM; in assay [5] it was above 100 µM. Further, the Ratio IC50 in assay [7] is below 0.01.
Take `CCCN1CCC(c2ccc(Nc3nc(Nc4cc(F)ccc4C(N)=O)c4cc[nH]c4n3)c(OC)c2)CC1` [GSK-1326255A]: the IC50 at Rhodopsin kinase GRK1 [3] is above 100 µM; in assay [4], 2.5 µM.
On to `CC#CC(=O)NCc1ccc(Nc2nc(Nc3ccccc3C(=O)NC)c3cc[nH]c3n2)c(OC)c1`, for which the IC50 in assay [2] and in assay [5] was above 100 µM each time.
As for `C=CC(=O)NCc1ccc(Nc2nc(Nc3ccccc3C(=O)NC)c3cc[nH]c3n2)c(OC)c1`, the IC50 in assay [2] and in assay [5] was above 100 µM each time.
For `C=CC(=O)NCc1ccc(OC)c(Nc2nc(Nc3ccccc3C(=O)NC)c3cc[nH]c3n2)c1`, the IC50 in assay [2] stood at 3.2 µM; in assay [5] it was 18 µM.
Turning to `CNC(=O)c1ccccc1Nc1nc(Nc2cc(CNC(=O)/C=C/CN(C)C)ccc2OC)nc2[nH]ccc12`, the results for the IC50 in assay [6], in assay [2] and in assay [5] were 4.8 µM, 2.1 µM and 2.6 µM, respectively. Further, the Ratio IC50 in assay [7] worked out at 0.4.
With `CCC(=O)NCc1ccc(Nc2nc(Nc3ccccc3C(=O)NC)c3cc[nH]c3n2)c(OC)c1`, the IC50 in assay [6] is above 100 µM; in assay [2], above 100 µM; in assay [5], above 100 µM; in assay [8], 100 µM.
With `COc1ccc(NC(=O)/C=C/CN(C)C)cc1Nc1nc(Nc2ccccc2C(N)=O)c2cc[nH]c2n1`, the IC50 against Rhodopsin kinase GRK1 [1] amounted to 2.1 µM; in assay [2], 2.7 µM.
In the case of `CC#CC(=O)NCc1ccc(OC)c(Nc2nc(Nc3ccccc3C(=O)NC)c3cc[nH]c3n2)c1`, the IC50 in assay [6], in assay [2] and in assay [5] was above 100 µM throughout.
On to `C=CC(=O)Nc1ccc(Nc2nc(Nc3ccccc3C(N)=O)c3cc[nH]c3n2)c(OC)c1`, for which 0.41 µM corresponded to half-maximal inhibition in assay [5] (IC50).
For `C=CS(=O)(=O)NCc1ccc(Nc2nc(Nc3ccccc3C(=O)NC)c3cc[nH]c3n2)c(OC)c1`, the IC50 in assay [2] was above 100 µM; in assay [5] it was 7.7 µM.
`CCCN1CCC(Oc2cc(Nc3nc(Nc4cccc(F)c4C(N)=O)c4cc[nH]c4n3)c(OC)cc2Cl)CC1` [GSK-1713088A] returned an IC50 in assay [4] of 3.2 µM. This lies in the single-digit micromolar range.
On to `CCC(=O)Nc1ccc(OC)c(Nc2nc(Nc3ccccc3C(N)=O)c3cc[nH]c3n2)c1`, for which the concentration for half-maximal inhibition (IC50) in assay [5] is above 100 µM.
